Common to all, as to assay type: functional, cell-based
The subject of experiment [1] is HL-60. The experiment in a line: Cytotoxicity against human HL60/TX1000 cell line by MTS assay. A digest of the protocol:
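HL-60/TX1000 is a subline isolated in vitro by subculturing HL-60 in rising Taxol concentrations. It overexpresses MDR1 mRNA and P-glycoprotein (Western blot, anti-P-gp immunofluorescence). Cells were grown in RPMI1640 with 10% FC, penicillin, streptomycin and L-glutamine, split every third day and set at 2· 10⁵ cells/mL the day before. Compound was a 1 mM DMSO stock diluted into medium, read by MTS.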
A general note: Tetrazolium dyes change colour on reduction, which living cells bring about.

Another experiment concerns MDA-MB-435. Briefly: Cytotoxicity against human MDA435 cell line by MTS assay. In short, it runs like this: (§1)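 Cells kept in RPMI1640 with 10% FC, 100 U/mL penicillin, streptomycin and […] L-glutamine. Split every third day and diluted to 2· 10⁵ cells/mL one day before testing, so exponentially growing cultures were used. Compound stock was 1 mM in DMSO, diluted straight into the medium to final concentrations. Viability was read by MTS.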

In the next experiment the test system is MES-SA/Dx5. Briefly: Cytotoxicity against human MES-SA/DX5 cell line by MTS assay. A digest of the protocol: as §1
A further experiment deals with DU-145. Briefly: Cytotoxicity against human DU145 cell line by MTS assay. A digest of the protocol:
as §1

The test system of a further experiment is MES-SA. The experiment in a line: Cytotoxicity against human MES-SA cell line by MTS assay. In short, it runs like this:
as §1

Experiment [2] has as its system HL-60. Briefly: Cytotoxicity against human HL60 cell line by MTS assay. In short, it runs like this:
as §1

The test system of the next experiment is P388. The experiment in a line: Cytotoxicity against murine P388 cell line by MTS assay. The settings on record: Mus musculus. A digest of the protocol:
as §1

The term IC50 denotes the concentration needed to halve the response being measured. A lower IC50 goes with greater potency.

In the experiment on HL-60 [1], `O=C(c1ncc[nH]1)c1cn(Cc2ccc(Cl)cc2)c2ccccc12` came in with a 50% inhibitory concentration (IC50) of 10000 nM.

With `COC(=O)c1c[nH]c(C(=O)c2cn(Cc3ccc(Cl)cc3)c3ccccc23)n1`, in the experiment with HL-60 [1], the half-maximal inhibitory concentration (IC50) is 500 nM. For the compound `CCNC(=O)c1c[nH]c(C(=O)c2cn(Cc3ccc(Cl)cc3)c3ccccc23)n1`, the half-maximal inhibitory concentration (IC50) with HL-60 [1] amounted to 5000 nM. For `O=C(c1nc2cc[nH]cc-2n1)c1cn(Cc2ccc(Cl)cc2)c2ccccc12`, the half-maximal inhibitory concentration (IC50) in the experiment on MDA-MB-435 stood at 50 nM; in the experiment with HL-60 [1] it was 50 nM; with MES-SA/Dx5, 50 nM; in the experiment with DU-145 it was 50 nM; with MES-SA it was 10 nM; with HL-60 [2], 50 nM. The IC50 in the experiment on P388 was determined as 50 nM.

Regarding `O=C(c1nc(CO)c[nH]1)c1cn(Cc2ccc(Cl)cc2)c2ccccc12`, the half-maximal inhibitory concentration (IC50) in the experiment on HL-60 [1] amounted to 5000 nM. As to `CCC(=O)c1c[nH]c(C(=O)c2cn(Cc3ccc(Cl)cc3)c3ccccc23)n1`, in the experiment on HL-60 [1], the midpoint of inhibition, the IC50, lay at 500 nM. As to `O=C(c1nc(C(O)c2cccnc2)c[nH]1)c1cn(Cc2ccc(Cl)cc2)c2ccccc12` (stereo unspecified), it took 10000 nM to reach half-maximal inhibition in the experiment with HL-60 [1] (IC50). This IC50 lies about 20-fold higher than the previous one. With `O=C(O)c1c[nH]c(C(=O)c2cn(Cc3ccc(Cl)cc3)c3ccccc23)n1`, the IC50 in the experiment with HL-60 [1] turned out to be 10000 nM. Regarding `Cn1c(C(=O)c2cn(Cc3ccc(Cl)cc3)c3ccccc23)nc2cnccc21`, in the experiment with HL-60 [1], half-maximal inhibition (IC50) was put at 10000 nM. Still for that read-out and setting: then `O=C(c1nc(-c2ccccn2)c[nH]1)c1cn(Cc2ccc(Cl)cc2)c2ccccc12`, with 500 nM; and `O=C(c1nc2ccc[nH]c-2n1)c1cn(Cc2ccc(Cl)cc2)c2ccccc12`, with 10000 nM. On the same count and under the same terms, then `O=C(c1cccnc1)c1c[nH]c(C(=O)c2cn(Cc3ccc(Cl)cc3)c3ccccc23)n1`, with 500 nM. Take `CC(=O)O[C@H]1C(=O)[C@@]2(C)[C@H]([C@H](OC(=O)c3ccccc3)[C@]3(O)C[C@H](OC(=O)[C@H](O)[C@@H](NC(=O)c4ccccc4)c4ccccc4)C(C)=C1C3(C)C)[C@]1(OC(C)=O)CO[C@@H]1C[C@@H]2O` [PACLITAXEL]: the figures for the IC50 with MDA-MB-435, in the experiment with MES-SA/Dx5 and in the experiment with MES-SA were 5 nM, 5000 nM and 5 nM, respectively.

Values taken from ChEMBL document CHEMBL1149502, “Conjugated indole-imidazole derivatives displaying cytotoxicity against multidrug resistant cancer cell lines” (Bioorg Med Chem Lett, 2006).
